Data set [1] has as its target Mitogen-activated protein kinase 1 (Mus musculus) (UniProt P63085). Description: Activation of ERK2 in mouse RAW264.7 cells assessed as phosphorylation at Thr185/Tyr187 at 50 uM after 30 mins by Western blotting analysis. It is filed as cell-based. The procedure, abridged: (§1)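 RAW264.7 cells (passage 5-25) seeded at 1 × 10⁵ cells/cm², serum-starved overnight, then exposed in serum-free medium for 30 min to 3 h; 0.1% DMSO vehicle; 75 ng/mL EGF for 30 min as positive control. Whole-cell lysates (20 μg/lane) on 10% SDS-PAGE, blotted for phospho-ERK1 (Thr202/Tyr204), phospho-ERK2 (Thr185/Tyr187) and total ERK1/2, chemiluminescent detection.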

For data set [2], the target named is Mitogen-activated protein kinase 3 (Mus musculus) (UniProt Q63844). The experiment in a line: Activation of ERK1 in mouse RAW264.7 cells assessed as phosphorylation at Thr202/Tyr204 at 50 uM after 30 mins by Western blotting analysis. Format: cell-based. The procedure, abridged: as §1
Sequence of Mitogen-activated protein kinase 3 (Mus musculus) (Q63844 whole entry): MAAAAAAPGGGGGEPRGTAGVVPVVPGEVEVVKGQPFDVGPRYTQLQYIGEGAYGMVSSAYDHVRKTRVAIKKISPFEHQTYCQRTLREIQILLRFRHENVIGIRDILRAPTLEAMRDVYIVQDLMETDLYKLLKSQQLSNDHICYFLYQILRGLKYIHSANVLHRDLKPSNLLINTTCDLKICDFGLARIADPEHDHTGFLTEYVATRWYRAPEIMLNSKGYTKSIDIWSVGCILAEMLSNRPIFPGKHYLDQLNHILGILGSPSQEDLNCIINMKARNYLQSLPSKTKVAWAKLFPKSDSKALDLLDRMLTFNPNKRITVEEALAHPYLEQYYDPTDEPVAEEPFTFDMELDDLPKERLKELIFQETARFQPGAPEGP
Data set [3] concerns the target T1, Nuclear factor erythroid 2-related factor 2 (Mus musculus) (UniProt Q60795).
T1 sequence (whole entry): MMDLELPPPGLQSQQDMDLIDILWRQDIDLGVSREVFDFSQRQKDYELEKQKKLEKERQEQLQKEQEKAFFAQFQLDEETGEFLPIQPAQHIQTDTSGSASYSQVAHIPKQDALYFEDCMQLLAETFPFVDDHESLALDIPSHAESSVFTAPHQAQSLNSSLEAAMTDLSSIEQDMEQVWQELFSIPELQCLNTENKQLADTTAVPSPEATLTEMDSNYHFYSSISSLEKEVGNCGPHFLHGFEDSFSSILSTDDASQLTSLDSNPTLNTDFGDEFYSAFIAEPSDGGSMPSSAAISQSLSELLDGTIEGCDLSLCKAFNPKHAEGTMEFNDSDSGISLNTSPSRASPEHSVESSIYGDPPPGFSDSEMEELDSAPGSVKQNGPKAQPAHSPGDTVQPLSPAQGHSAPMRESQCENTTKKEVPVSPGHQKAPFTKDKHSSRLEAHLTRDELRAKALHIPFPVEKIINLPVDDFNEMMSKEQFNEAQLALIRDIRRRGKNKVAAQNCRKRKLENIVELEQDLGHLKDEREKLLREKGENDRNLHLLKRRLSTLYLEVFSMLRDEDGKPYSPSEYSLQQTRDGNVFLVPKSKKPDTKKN
Description: Activation of Nrf2 in mouse RAW264.7 cells assessed as upregulation of HO1 protein expression at 50 uM after 3 hrs by Western blotting analysis. Format: cell-based. The procedure, abridged: (§2)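 HO-1 protein in whole-cell lysates (20 μg/lane) of serum-starved RAW264.7 cells after 6 h at 10-50 μM or 50 μM for 1-6 h in serum-free medium, 0.1% DMSO control. Chemiluminescent Western blot; HO-1 densitometry normalized to actin, mean of three experiments.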
(In general: Immunoblotting shows a protein as a band on a membrane.)

The target of data set [4] is MAP kinase p38 (Homo sapiens) (UniProt O15264+Q15759+Q16539+P53778). The experiment in a line: Activation of p38MAPK in mouse RAW264.7 cells assessed as phosphorylation at Thr180/Tyr182 at 50 uM after 1 hr by Western blotting analysis. Format: cell-based. In a few lines: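 p38 phosphorylation at Thr180/Tyr182 and total p38 probed in whole-cell lysates (35 μg/lane) of serum-starved RAW264.7 cells treated for 30 min to 4 h in serum-free medium. Positive controls were 5 μM anisomycin or 75 ng/mL EGF for 30 min. Chemiluminescent Western detection.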

The subject of the next data set is RAW264.7. Description: Drug uptake in mouse RAW264.7 cells at 50 uM after 10 mins. Format: ADME, cell-based. Particulars: raw264.7, 10 min. In a few lines: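 Cells given 50 μM for up to 6 h, then scraped, washed twice in PBS and sonicated in methanol with 5% acetic acid. Supernatant analysed by UPLC on a phenyl column (water/1% acetic acid/methanol to methanol gradient, 35 °C) with negative ESI-QqTOF MS. Contents expressed as nmol per 10⁶ cells.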

Data set [5] addresses T1, Nuclear factor erythroid 2-related factor 2 (Mus musculus). Description: Activation of Nrf2 in mouse RAW264.7 cells assessed as upregulation of HO1 protein expression at 50 uM after 1 to 6 hr by Western blotting analysis. It is filed as cell-based. Particulars: TDE = time-dependent effect. In a few lines: as §2
For data set [6] the target is unchanged. Description: Activation of Nrf2 in mouse RAW264.7 cells assessed as upregulation of HO1 protein expression at 50 uM after 6 hrs by Western blotting analysis relative to untreated control. It is filed as cell-based. The procedure, abridged:
as §2

Data set [7] has the same target. The experiment in a line: Activation of Nrf2 in mouse RAW264.7 cells assessed as nuclear accumulation at 50 uM after 1 hr by Western blotting analysis. Format: cell-based. In a few lines: (§3)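 Serum-starved RAW264.7 cells treated 30 min to 3 h (10-50 μM for 3 h, or 50 μM time course); 0.1% DMSO control, 50 μM quercetin positive control. Cytosolic fraction from hypotonic HEPES pH 7.9 buffer with 0.1% NP-40; nuclear fraction by 420 mM NaCl extraction. 30 μg/lane blotted for Nrf2 and actin; Nrf2/actin densitometry, mean of three experiments.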

Data set [8] has the same target. The experiment in a line: Activation of Nrf2 in mouse RAW264.7 cells assessed as cytosolic accumulation at 25 uM after 3 hrs by Western blotting analysis. Format: cell-based. In a few lines: as §3
For data set [9] the target is unchanged. Description: Activation of Nrf2 in mouse RAW264.7 cells assessed as nuclear accumulation at 50 uM after 3 hrs by Western blotting analysis. Format: cell-based. The procedure, abridged: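 RAW264.7 cells (passage 5−25) seeded at 1 × 10⁵ cells/cm², switched to serum-free medium after 8 h, left overnight, then treated 3 h in serum-free medium; 0.1% DMSO vehicle control. Cells were swollen in hypotonic HEPES/NP-40 buffer for the cytosolic fraction and nuclei extracted in high-salt buffer. Blots loaded 30 μg/lane, Nrf2 densitometry normalized to actin, mean of three experiments.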

For data set [10] the target is unchanged. Description: Activation of Nrf2 in mouse RAW264.7 cells assessed as upregulation of Hmox1 gene expression at 25 uM after 6 hrs by real-time PCR analysis relative to GAPDH mRNA expression. It is filed as cell-based. In a few lines: (§4)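 RAW264.7 cells treated 6 h in serum-free medium, 0.1% DMSO control. Total RNA (2 μg) reverse transcribed; TaqMan qPCR for Hmox1 and Gapdh, 40 cycles. Relative expression by 2^−ΔΔCT, normalized to Gapdh; mean ± SD of three experiments.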

For data set [11] the target is unchanged. Description: Activation of Nrf2 in mouse RAW264.7 cells assessed as upregulation of Hmox1 gene expression at 10 to 50 uM after 6 hrs by real-time PCR analysis relative to GAPDH mRNA expression. Format: cell-based. The procedure, abridged:
as §4
On the technique in general: Real-time PCR tracks product formation cycle by cycle.

The source made the active and inactive calls. No cut-off for these calls is given here.

Sequence of Mitogen-activated protein kinase 1 (Mus musculus) (P63085 whole entry): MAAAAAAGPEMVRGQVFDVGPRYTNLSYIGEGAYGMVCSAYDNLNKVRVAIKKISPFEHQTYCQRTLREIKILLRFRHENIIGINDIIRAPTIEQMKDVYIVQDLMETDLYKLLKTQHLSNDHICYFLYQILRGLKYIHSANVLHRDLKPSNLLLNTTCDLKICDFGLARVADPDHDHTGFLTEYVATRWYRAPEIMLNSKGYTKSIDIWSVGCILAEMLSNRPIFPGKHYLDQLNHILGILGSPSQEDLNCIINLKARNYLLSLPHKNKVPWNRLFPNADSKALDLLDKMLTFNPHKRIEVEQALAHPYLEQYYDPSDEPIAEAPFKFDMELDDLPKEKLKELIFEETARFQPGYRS

With `O=C(Oc1cc(O)c2c(c1)O[C@H](c1ccc(O)c(O)c1)[C@@H](O)C2=O)c1cc(O)c(O)c(O)c1`, the result in [1], in data set [2], in data set [4], in data set [7], in data set [8] and in [9] was Active. In addition, the figures for the fold change (FC) in data set [3], in data set [6] and in data set [10] were 1.3, 2.5 and 4.8, respectively. In the data set on RAW264.7, this compound returned a Drug uptake of 85%. In addition, the Activity entry was “tde” in data set [5] and “Dose-dependent effect” in data set [11].
